For data set [1], the system named is Mus musculus. The data set is described as follows: Hepatotoxicity in nude mouse xenografted with human HeLa cells assessed as edema in liver at 10 to 20 mg/kg, ip after 14 days by hematoxylin and eosin staining based microscopic analysis. To be noted: in vivo, 336 h. It counts as toxicity, organism-based. An outline of the steps: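 HeLa xenograft nude mice with tumours near 100 mm³, randomised to four groups of 28 mice in total. Dosing was intraperitoneal: vehicle, CA-4 10 mg/kg, or test compound at 10 or 20 mg/kg, continued for 14 days. Heart, liver, kidney and spleen were then H&E-stained and examined for inflammatory infiltration, edema, necrosis and cell morphology.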
(A xenograft is tissue or cells of one species grown in another, often human tumour cells in immunodeficient mice.)

In data set [2] the test system is HepG2. The experiment in a line: Cell cycle arrest in human HepG2 cells assessed as accumulation at G2/M phase at 0.020 uM after 24 hrs by propidium iodide staining based flow cytometric analysis (reference value: 20.17%). It is filed as functional. An outline of the steps: (§1)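 HepG2 and HeLa cells were exposed to 0, 0.020, 0.040, 0.060, 0.080 or 0.10 µM for 6, 12 or 24 h. DNA content was stained with propidium iodide and analysed by flow cytometry to give the percentage of cells in G0/G1, S and G2/M phases; sub-G1 cells were also recorded.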
On the technique in general: In flow cytometry, cells or beads pass a laser one at a time.

For data set [3], the system named is HepG2. The data set is described as follows: Cell cycle arrest in human HepG2 cells assessed as accumulation at S phase at 0.060 uM after 24 hrs by propidium iodide staining based flow cytometric analysis (reference value: 20.40%). It is filed as functional. An outline of the steps: as §1
In data set [4] the test system is HeLa. The data set is described as follows: Antitumor activity against human HeLa cells xenografted in nude mouse assessed as relative tumor growth inhibition at 10 mg/kg, ip after 14 days (reference value: 59.92%). It is filed as functional. As to conditions: 336 h, read-out: TGI.
Data set [5] has as its system HeLa. The experiment in a line: Antitumor activity against human HeLa cells xenografted in nude mouse assessed as necrosis of tumor cells at 10 to 20 mg/kg, ip after 14 days by hematoxylin and eosin staining based microscopic analysis. It counts as functional, organism-based. An outline of the steps:
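Excised tumours and heart, liver, kidney and spleen were H&E-stained and examined microscopically. Tumour scoring covered cell arrangement and necrosis. Organ scoring covered inflammatory infiltration, edema, necrosis and cell morphology.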

Data set [6] has as its system Mus musculus. The data set is described as follows: Nephrotoxicity in nude mouse xenografted with human HeLa cells assessed as morphological changes in kidney cells at 10 to 20 mg/kg, ip after 14 days by hematoxylin and eosin staining based microscopic analysis. It is filed as toxicity, organism-based. As to conditions: in vivo, 336 h.

Each structure is given as a SMILES string. Activity calls are given as the source filed them. The rule behind the calls is not given here.

On to `COc1cccc(C2=NN(C(=O)c3ccc(C)nc3)C(c3cn(C)c4ccc(OC)cc34)C2)c1` (stereo unspecified), for which the Activity result in data set [1] is “Non-Toxic”; in data set [2] it was 24.3%; in data set [3] it was 22.17%; in data set [6], “Non-Toxic”. The inhibition in vivo at 10 mg/kg in data set [4] came out at 47.1%. For the same compound, the outcome in data set [5] was Active.
